{"source": "paper PMC6512341", "about": "(ACS chemical neuroscience, 2018)", "key": {"[1]": {"test_system": "MDR1", "assay": "Permeability studies in MDCK-MDR1 cells", "assay_type": "in vitro ADME", "conditions": "dog, MDCK-MDR1"}, "[2]": {"assay": "Pilot brain and plasma pharmacokinetic studies of SW-100", "assay_type": "in vivo, C57BL/6 male mice", "conditions": "male, C57BL/6, mouse, ip, 20 mg/kg"}, "[3]": {"assay": "Liver microsomal stability, human", "assay_type": "in vitro ADME", "conditions": "liver microsomes"}, "[4]": {"assay": "Liver microsomal stability, mouse", "assay_type": "in vitro ADME", "conditions": "liver microsomes"}, "[5]": {"assay": "Hepatocyte stability, human", "assay_type": "in vitro ADME", "conditions": "hepatocytes"}, "[6]": {"assay": "Hepatocyte stability, mouse", "assay_type": "in vitro ADME", "conditions": "hepatocytes"}, "[7]": {"molecular_target": "hERG (Homo sapiens, UniProt Q12809)", "sequence (Q12809 whole entry)": "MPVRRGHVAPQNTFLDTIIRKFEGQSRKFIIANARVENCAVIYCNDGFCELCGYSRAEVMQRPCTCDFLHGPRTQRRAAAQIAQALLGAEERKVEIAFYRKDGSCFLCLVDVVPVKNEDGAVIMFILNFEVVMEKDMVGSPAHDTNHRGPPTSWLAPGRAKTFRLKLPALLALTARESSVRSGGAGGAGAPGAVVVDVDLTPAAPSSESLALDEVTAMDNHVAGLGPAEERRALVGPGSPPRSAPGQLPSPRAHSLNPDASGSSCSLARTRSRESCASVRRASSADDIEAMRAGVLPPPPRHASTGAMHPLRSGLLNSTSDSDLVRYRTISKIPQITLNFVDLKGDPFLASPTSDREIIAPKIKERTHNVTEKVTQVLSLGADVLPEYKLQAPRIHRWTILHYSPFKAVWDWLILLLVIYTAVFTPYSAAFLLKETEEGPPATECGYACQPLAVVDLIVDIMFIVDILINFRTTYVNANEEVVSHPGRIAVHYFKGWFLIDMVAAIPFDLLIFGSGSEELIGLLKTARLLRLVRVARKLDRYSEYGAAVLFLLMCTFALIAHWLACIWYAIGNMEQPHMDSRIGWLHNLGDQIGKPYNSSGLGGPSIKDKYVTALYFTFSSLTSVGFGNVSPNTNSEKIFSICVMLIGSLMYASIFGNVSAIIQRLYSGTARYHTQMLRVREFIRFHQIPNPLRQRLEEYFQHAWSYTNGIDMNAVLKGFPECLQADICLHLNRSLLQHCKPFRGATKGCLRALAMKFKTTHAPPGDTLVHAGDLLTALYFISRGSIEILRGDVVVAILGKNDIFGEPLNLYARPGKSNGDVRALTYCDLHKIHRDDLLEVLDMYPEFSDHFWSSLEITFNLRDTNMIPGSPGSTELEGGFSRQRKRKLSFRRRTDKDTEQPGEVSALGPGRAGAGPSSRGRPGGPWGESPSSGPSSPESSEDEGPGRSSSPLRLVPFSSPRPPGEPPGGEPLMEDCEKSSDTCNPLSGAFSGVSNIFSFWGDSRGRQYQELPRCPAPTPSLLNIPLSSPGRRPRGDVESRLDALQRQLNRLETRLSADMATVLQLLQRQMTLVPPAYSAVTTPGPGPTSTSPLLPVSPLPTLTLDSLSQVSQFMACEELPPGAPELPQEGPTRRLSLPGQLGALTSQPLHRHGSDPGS", "assay": "hERG test in HEK293 cells", "assay_type": "cell-based"}, "[8]": {"molecular_target": "T1, CYP1A2 (Homo sapiens, UniProt P05177)", "T1 sequence (P05177 1-516)": "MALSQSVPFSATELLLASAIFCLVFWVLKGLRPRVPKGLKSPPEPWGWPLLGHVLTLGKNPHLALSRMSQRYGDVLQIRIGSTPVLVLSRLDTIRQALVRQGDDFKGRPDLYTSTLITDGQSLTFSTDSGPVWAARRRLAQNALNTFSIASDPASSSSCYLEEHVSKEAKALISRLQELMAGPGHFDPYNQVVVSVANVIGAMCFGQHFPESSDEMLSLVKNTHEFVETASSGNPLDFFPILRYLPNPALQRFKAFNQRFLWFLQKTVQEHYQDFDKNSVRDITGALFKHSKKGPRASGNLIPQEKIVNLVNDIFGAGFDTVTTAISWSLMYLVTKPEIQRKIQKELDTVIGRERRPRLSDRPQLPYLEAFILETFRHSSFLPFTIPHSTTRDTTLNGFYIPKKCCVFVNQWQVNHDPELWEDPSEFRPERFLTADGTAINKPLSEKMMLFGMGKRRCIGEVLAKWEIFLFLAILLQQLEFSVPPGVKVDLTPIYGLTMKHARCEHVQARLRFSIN", "assay": "CYP inhibition, 1A2", "assay_type": "in vitro ADME"}, "[9]": {"molecular_target": "CYP2C9 (Homo sapiens, UniProt P11712)", "sequence (P11712 whole entry)": "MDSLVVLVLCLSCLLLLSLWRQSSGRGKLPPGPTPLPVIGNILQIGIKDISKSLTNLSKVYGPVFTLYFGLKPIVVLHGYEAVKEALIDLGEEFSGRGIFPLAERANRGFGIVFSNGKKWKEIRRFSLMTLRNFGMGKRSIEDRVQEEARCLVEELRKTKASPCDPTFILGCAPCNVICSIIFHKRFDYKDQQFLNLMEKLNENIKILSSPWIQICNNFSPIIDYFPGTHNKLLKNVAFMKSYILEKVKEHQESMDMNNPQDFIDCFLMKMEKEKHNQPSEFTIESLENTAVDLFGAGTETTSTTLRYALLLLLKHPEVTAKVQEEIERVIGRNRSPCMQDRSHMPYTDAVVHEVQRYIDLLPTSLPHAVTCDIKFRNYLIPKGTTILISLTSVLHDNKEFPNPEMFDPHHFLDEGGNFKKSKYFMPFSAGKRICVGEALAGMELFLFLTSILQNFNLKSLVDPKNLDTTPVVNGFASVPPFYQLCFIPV", "assay": "CYP inhibition, 2C9", "assay_type": "in vitro ADME"}, "[10]": {"molecular_target": "CYP2C19 (Homo sapiens, UniProt P33261)", "sequence (P33261 whole entry)": "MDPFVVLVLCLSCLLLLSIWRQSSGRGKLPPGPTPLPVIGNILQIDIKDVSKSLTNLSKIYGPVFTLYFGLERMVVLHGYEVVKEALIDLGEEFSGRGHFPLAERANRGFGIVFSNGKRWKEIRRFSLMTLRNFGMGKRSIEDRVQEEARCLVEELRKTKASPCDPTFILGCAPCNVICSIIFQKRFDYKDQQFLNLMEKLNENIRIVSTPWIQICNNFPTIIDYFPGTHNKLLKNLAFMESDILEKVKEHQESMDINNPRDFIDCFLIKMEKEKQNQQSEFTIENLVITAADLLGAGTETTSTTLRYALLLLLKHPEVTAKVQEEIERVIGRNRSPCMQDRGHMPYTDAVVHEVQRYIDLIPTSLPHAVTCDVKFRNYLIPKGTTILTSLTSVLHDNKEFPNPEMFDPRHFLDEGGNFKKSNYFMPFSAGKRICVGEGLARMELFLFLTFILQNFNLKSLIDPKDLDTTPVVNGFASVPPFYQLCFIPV", "assay": "CYP inhibition, 2C19", "assay_type": "in vitro ADME"}, "[11]": {"molecular_target": "CYP2D6 (Homo sapiens, UniProt P10635)", "sequence (P10635 whole entry)": "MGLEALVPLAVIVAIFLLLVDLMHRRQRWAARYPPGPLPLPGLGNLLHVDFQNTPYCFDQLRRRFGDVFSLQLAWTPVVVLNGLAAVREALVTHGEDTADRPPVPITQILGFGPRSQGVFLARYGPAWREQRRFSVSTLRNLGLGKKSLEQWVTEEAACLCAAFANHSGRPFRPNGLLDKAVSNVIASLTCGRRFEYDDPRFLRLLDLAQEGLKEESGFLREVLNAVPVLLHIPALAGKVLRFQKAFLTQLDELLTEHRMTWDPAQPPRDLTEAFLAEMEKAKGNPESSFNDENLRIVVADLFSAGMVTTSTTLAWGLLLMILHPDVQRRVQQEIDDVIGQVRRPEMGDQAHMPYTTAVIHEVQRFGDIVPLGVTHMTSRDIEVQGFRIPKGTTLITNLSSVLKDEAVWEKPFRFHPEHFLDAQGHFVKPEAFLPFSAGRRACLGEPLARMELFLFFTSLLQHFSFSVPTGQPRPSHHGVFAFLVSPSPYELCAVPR", "assay": "CYP inhibition, 2D6", "assay_type": "in vitro ADME"}, "[12]": {"molecular_target": "CYP3A4 (Homo sapiens, UniProt P08684)", "sequence (P08684 whole entry)": "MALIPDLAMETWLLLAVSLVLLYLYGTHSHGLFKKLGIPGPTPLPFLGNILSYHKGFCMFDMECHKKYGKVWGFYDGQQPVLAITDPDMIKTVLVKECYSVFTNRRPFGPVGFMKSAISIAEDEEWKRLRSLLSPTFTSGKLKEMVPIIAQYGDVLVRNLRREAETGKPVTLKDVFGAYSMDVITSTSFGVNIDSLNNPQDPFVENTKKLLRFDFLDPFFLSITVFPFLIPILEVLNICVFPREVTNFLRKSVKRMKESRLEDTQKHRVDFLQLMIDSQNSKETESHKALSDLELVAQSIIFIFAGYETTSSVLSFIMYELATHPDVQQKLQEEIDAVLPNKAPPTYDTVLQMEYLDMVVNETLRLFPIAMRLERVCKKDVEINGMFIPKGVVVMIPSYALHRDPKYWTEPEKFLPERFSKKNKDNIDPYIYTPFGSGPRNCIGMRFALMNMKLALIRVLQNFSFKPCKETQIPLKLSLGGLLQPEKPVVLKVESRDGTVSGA", "assay": "CYP inhibition, 3A4", "assay_type": "in vitro ADME"}, "[13]": {"test_system": "TA98, TA100, TA1535, TA1537, WP2 uvrA", "assay": "Ames test", "assay_type": "cell-based, Salmonella typhimurium, Escherichia coli", "conditions": "presence and absence of S9 mix"}, "[14]": {"test_system": "acetylated α-tubulin", "assay": "α-Tubulin acetylation studies in HEK293 cells", "assay_type": "cell-based", "conditions": "0.01, 0.1, 1, and 10 μM", "procedure,_shortened": "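HEK293 cells plated 24 h ahead and treated at 70% confluency with 10 nM–10 µM. Lysed in MPER with protease inhibitors; 2 µg protein boiled, run on 12% gel, transferred to PVDF. Blocked in 5% milk/TBST; anti-acetyl-tubulin 1:3000 overnight at 4 °C, then HRP secondary 1:5000; ECL. Reprobed for total α-tubulin at 1:1000. Densitometric ratio normalized to 10 µM reference HDAC6 inhibitor; n = 3–4; one-way ANOVA vs vehicle.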"}, "[15]": {"test_system": "acetylated histone 3", "assay": "Histone acetylation in N2a cells", "assay_type": "cell-based", "conditions": "compared to vehicle", "procedure,_shortened": "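N2a cells treated at 1 µM or 10 nM; reference HDAC inhibitors served as positive controls. Histones extracted by kit; protein by micro BCA. Samples denatured in reducing buffer at 95 °C for 5 min and blotted to PVDF. Blocked in 5% BSA/TBST 1 h at RT; primaries overnight: acetyl-H3 K9+K14 1:1000, histone 4 1:1000. Ratios normalized to vehicle; n = 4; one-way ANOVA vs vehicle.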"}, "[16]": {"test_system": "Fmr1^−/− mice", "assay": "Novel object recognition task", "assay_type": "in vivo", "conditions": "20 mg/kg IP"}, "[17]": {"test_system": "Fmr1^−/− mice", "assay": "Temporal order memory task", "assay_type": "in vivo", "conditions": "20 mg/kg IP"}, "[18]": {"test_system": "acetylated α-tubulin", "assay": "Immunoblot of acetylated α-tubulin in mouse hippocampus", "assay_type": "in vivo, mice", "conditions": "20 mg/kg, 2 h after treatment", "procedure,_shortened": "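Male C57BL/6 WT and Fmr1−/− mice, 8–10 weeks old, given 20 mg/kg IP twice daily on days 1–2, plus a dose 1 h before cognitive testing on days 3 and 4. Hippocampi taken 2 h after treatment and homogenized in Tris pH 7.4 lysis buffer with protease and phosphatase inhibitors. Spun at 20,800 × g for 10 min; Bradford assay. 10 µg protein run on SDS-PAGE to nitrocellulose; acetyl-α-tubulin and α-tubulin antibodies at 1:4000.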"}}}
{"smiles": "O=C(NO)c1ccc(CN2CCCc3cc(Cl)ccc32)cc1", "note": "[SW-100, 4-((6-Chloro-3,4-dihydroquinolin-1(2H)-yl)methyl)-N-hydroxybenzamide]", "values": [{"measurement": "Papp A→B at 2 h", "setting": "[1]", "value": 4.58, "unit": "×10⁻⁶ cm/s"}, {"measurement": "Papp B→A at 2 h", "setting": "[1]", "value": 2.33, "unit": "×10⁻⁶ cm/s"}, {"measurement": "concentration at 1 h", "setting": "[2]; brain", "value": "142 ± 52.3", "unit": "ng/mL"}, {"measurement": "concentration at 4 h", "setting": "[2]; brain", "value": "11.5 ± 0.3", "unit": "ng/mL"}, {"measurement": "Kp at 1 h", "setting": "[2]; brain/plasma", "value": 2.44}, {"measurement": "concentration at 1 h", "setting": "[2]; plasma", "value": "58.2 ± 24.9", "unit": "ng/mL"}, {"measurement": "concentration at 4 h", "setting": "[2]; plasma", "value": "2.52 ± 0.13", "unit": "ng/mL"}, {"measurement": "half-life", "setting": "[3]", "value": 23, "unit": "min"}, {"measurement": "half-life", "setting": "[4]", "value": 23, "unit": "min"}, {"measurement": "half-life", "setting": "[5]", "value": 30, "unit": "min"}, {"measurement": "half-life", "setting": "[6]", "value": 10, "unit": "min"}, {"measurement": "IC50", "setting": "[7]", "value": 12.2, "unit": "µM"}, {"measurement": "inhibition at 10 µM", "setting": "[8]", "value": 20.5, "unit": "%"}, {"measurement": "inhibition at 10 µM", "setting": "[9]", "value": 18.8, "unit": "%"}, {"measurement": "inhibition at 10 µM", "setting": "[10]", "value": 83.2, "unit": "%"}, {"measurement": "inhibition at 10 µM", "setting": "[11]", "value": 2.51, "unit": "%"}, {"measurement": "inhibition at 10 µM", "setting": "[12]", "value": -0.63, "unit": "%"}, {"measurement": "Ames test", "setting": "[13]", "value": "negative"}, {"measurement": "effect on acetylated α-tubulin levels (in words)", "setting": "[14]", "value": "more obvious increase in the acetylated α-tubulin levels in a dose-dependent manner"}, {"measurement": "levels of acetylated histone 3 to histone 4", "setting": "[15]", "value": "< 1.5", "unit": "fold"}, {"measurement": "novel object recognition: time exploring novel versus familiar object", "setting": "[16]; Fmr1^−/− mice", "value": "spent significantly more time exploring the novel object than the familiar object"}, {"measurement": "novel object recognition", "setting": "[16]; WT mice", "value": "did not alter the novel object recognition of WT mice"}, {"measurement": "temporal order: time exploring first versus most recent object", "setting": "[17]", "value": "spent significantly more time exploring the first object compared to the most recent object presented"}, {"measurement": "acetylated α-tubulin levels in the hippocampus", "setting": "[18]; Fmr1^−/− mice", "value": "significantly increased"}, {"measurement": "hippocampal α-tubulin acetylation", "setting": "[18]; WT mice", "value": "no significant influence"}]}
